# High-throughput results as filed in PubChem.
# SUMO1-SIM PPI – modulators of SUMO1 protein-protein interactions, primary screen, biochemical, uHTS | Small ubiquitin-related modifier 1 (Homo sapiens), P63165 | SUMO1 binding to a labelled peptide, TR-FRET, 1 h | inhibition, % at 20 µM | actives 0.33% (n = 360,000); in the data active means inhibition above about 37%
# Target sequence (P63165 whole entry, looked up): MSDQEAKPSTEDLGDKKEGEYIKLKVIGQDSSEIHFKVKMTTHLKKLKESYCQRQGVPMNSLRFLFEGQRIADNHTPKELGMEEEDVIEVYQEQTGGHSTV
# DNMT1 block – human DNMT1 methyltransferase inhibitors, primary screen, biochemical, molecular beacon, fluorescence, HinP1I cleavage, uHTS. inhibition (reported as % activation of signal), % at 10 µM. actives 0.83% (n = 360,000). AID 588458, 2011; in the data active means inhibition above about 50%
# Scp1 inh – Scp-1 phosphatase inhibitors, primary screen, biochemical, colorimetric, uHTS; Carboxy-terminal domain RNA polymerase II polypeptide A small phosphatase 1 (Homo …; Recombinant Scp1, phosphopeptide, malachite green phosphate absorbance; inhibition, % at 20 µM; actives 0.88% (n = 340,000); AID 493091, 2011;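 active means inhibition above about 50% at 20 µM, limit read from the data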
# Target sequence (Q9GZU7 76-261 limits assumed): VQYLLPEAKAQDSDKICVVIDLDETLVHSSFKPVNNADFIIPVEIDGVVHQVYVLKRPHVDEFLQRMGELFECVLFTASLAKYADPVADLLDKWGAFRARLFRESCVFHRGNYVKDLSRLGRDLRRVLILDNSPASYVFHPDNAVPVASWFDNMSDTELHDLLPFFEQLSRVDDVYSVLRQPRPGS
#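 Test system: SCP-1 catalytic domain; Buffer or medium: Acidic Tris acetate buffer with magnesium and detergent; Also added: Phosphorylated 17-residue peptide substrate; Compound: single 20 µM dose, 1% DMSO; Schedule: enzyme reaction 45 min at room temperature, colour 5 min, stabilisation 30 min; Signal: Phosphate-binding colour reagent, absorbance read at 630 nm.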
# LMPTP block – LMPTP phosphatase inhibitors, primary screen, biochemical, fluorescence intensity, uHTS; Low molecular weight phosphotyrosine protein phosphatase (Homo sapiens), P24666; recombinant LMPTP-A, OMFP fluorogenic substrate; inhibition, % at 20 µM; actives 0.22% (n = 360,000);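 active means compounds that cut the enzyme signal by at least half of the control window in the single-dose screen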
# Target sequence (P24666 whole entry, looked up): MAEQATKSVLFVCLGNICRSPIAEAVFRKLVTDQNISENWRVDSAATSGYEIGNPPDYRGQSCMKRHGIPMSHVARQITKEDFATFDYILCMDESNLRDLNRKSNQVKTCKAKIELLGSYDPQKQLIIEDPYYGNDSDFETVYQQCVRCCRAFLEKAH
#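 material = LMPTP-A | quantity = 0.625 nM enzyme | reagent = OMFP substrate, 400 µM final | buffer or medium = Bis-Tris pH 6.0, DTT, detergent | detection = endpoint fluorescence intensity from OMFP dephosphorylation | dosing = single 20 µM dose | read-out basis = % inhibition relative to no-enzyme and uninhibited control wells | control set = no-enzyme and uninhibited controls | timing = 50 min at room temperature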
# STEP block – STEP phosphatase inhibitors, primary screen, biochemical, fluorescence intensity, uHTS; recombinant STEP, OMFP fluorogenic substrate; inhibition, % at 20 µM; actives 0.25% (n = 360,000); AID 588621, 2011;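 active means inhibition at 20 µM, scaled per plate between control wells, above about 37%, limit read from the data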
#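 System: STEP phosphatase, cell-free reaction; Buffer or medium: Bis-Tris pH 6.0 buffer with DTT, detergent; Incubation: 20 min at room temperature, dark; Measured by: fluorescence, 480/540 nm.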
# Beacon interf DR – spectral interference with molecular beacon fluorescence, dose response, artefact control for DNMT1 inhibitor project, biochemical, fluorescent molecular beacon. 200 tested, under 10 active. shares compounds with DNMT1 block. IC50, µM. spectral interference counter-screen; call rule not given here
# DNMT1 confirm – DNMT1 methyltransferase inhibitor retest, confirmation, biochemical, molecular beacon, fluorescence, single concentration. actives 8% (n = 2,300). inhibition, % at 10 µM. shares compounds with DNMT1 block. DNMT1 molecular beacon HinP1I cleavage;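 active means average inhibition of at least 30% in the single-concentration confirmation test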
# Beacon interf – beacon fluorescence artifact counter-screen | activation (fluorescence interference), % at 10 µM | shares compounds with DNMT1 block | DNMT1 molecular beacon spectral interference counterscreen, fluorescence 485/520 | actives 1% (n = 2,300);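 active means activation of at least 30% at 10 µM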;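 further: DNMT1 catalytic domain with a HinP1I cleavage step and a FAM/dabcyl DNA beacon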
# Hits are given with their value; . = inactive; / = no result given. Compounds with a hit are over-represented: about 1.7% of the library has one in this group of screens.
SMILES,SUMO1-SIM PPI,DNMT1 block,Scp1 inh,LMPTP block,STEP block,DNMT1 confirm,Beacon interf,others
COc1ccc(S(=O)(=O)N2CCCOC2CNC(=O)C(=O)NCc2ccco2)cc1C (centres undefined),.,71.3,.,.,.,.,.,
COc1ccc(CCC(=O)N2CCN(c3ccccc3)CC2)cc1OC,.,.,.,.,.,/,/,
CCC(CCCO)CCC[C@H](C)CCC1OCCO1 (some centres undefined),.,58.8,.,.,.,.,.,
COc1cccc(C(C(=O)NCc2ccccc2)N2CCN(c3ccccc3F)CC2)c1OC (centres undefined),.,/,/,.,/,/,/,
Nc1ncnc2c1ncn2[C@@H]1O[C@H](C(=O)Nc2ccc(Oc3ccccc3)nc2)[C@@H](O)[C@H]1O,.,.,/,.,.,/,/,
O=C1CCCC(O)=C1C(C#Cc1ccccc1)C1=C(O)CCCC1=O,.,.,.,.,.,/,/,
CCOC(=O)C1=C(C)N=c2sc(=Cc3ccc(OCC(=O)O)cc3)c(=O)n2C1c1ccc(Cl)cc1 (centres undefined),44,92,/,76,.,99,.,Beacon interf DR=.
Cn1ncn2c(=O)c3c(nc12)-c1ccccc1CC31CCCC1,.,85.5,.,.,.,.,.,
O=C1COc2ccc(C(=O)COC(=O)/C=C/c3ccc(Br)o3)cc2N1,81.0,100.3,81.2,71.1,.,.,.,Beacon interf DR=.
Nn1cnc2scc(-c3ccc(Cl)cc3)c2c1=O,.,.,.,.,.,/,/,
COc1ccc(-c2ccc(NCCN3CCOCC3)nn2)cc1OC,.,.,.,.,.,/,/,
CCOc1ccc(Br)cc1C(=O)Nc1ccc(C(=O)NCC(C)C)cc1,.,62.6,.,.,.,.,.,
Cc1ccc(C(=O)Nc2ccc3c(c2)C(=O)NC3=O)cc1,.,.,.,.,.,/,/,
Cc1ccc(C(=O)NC(Cc2cccc(F)c2)C(=O)O)cc1 (centres undefined),.,.,.,.,.,/,/,
CCCN(CC(=O)Nc1ccccc1C)C(=O)c1sc2ccccc2c1Cl,.,.,.,.,.,/,/,
CC(C)c1nc2sc3c(SCC(=O)NCc4ccco4)ncnc3c2c2c1CCC2,.,83,.,.,.,.,.,
CCOC(=O)C1(CCCc2ccccc2)CCN(C(=O)c2cncs2)CC1,.,.,.,.,.,/,/,
O=C(CCN1C(=O)/C(=C/c2ccccc2)SC1=S)NC1CCS(=O)(=O)C1 (centres undefined),.,.,.,.,.,/,/,
CC(NC(=O)c1cc2c(=O)n(C)c3ccccc3c2n1C)c1ccc2c(c1)OCCO2 (centres undefined),.,.,.,.,.,/,/,
O=C(Nc1ccc2c(c1)OCO2)c1cnn2c(C(F)(F)F)cc(-c3ccco3)nc12,.,.,.,.,.,/,/,
CCN(CC)S(=O)(=O)c1cc(NS(=O)(=O)c2ccccc2)ccc1C,.,75,.,.,.,.,.,
Cc1n[nH]c(=O)nc1N/N=C/c1ccc(O)c([N+](=O)[O-])c1,.,73,.,.,.,.,.,
Cc1ccc(NC(=O)COC(=O)c2c(-c3ccccc3)noc2C)c(C)c1,.,.,.,.,.,/,/,
O=C(Nc1ccc(Cc2ccc(NC(=O)Nc3cccnc3)cc2)cc1)Nc1cccnc1,.,51,/,.,.,.,.,
CCc1nnc(NC(=O)c2ccc(-c3ccc(Cl)cc3)o2)s1,.,68.1,.,.,.,.,.,
SMILES,SUMO1-SIM PPI,DNMT1 block,Scp1 inh,LMPTP block,STEP block,DNMT1 confirm,Beacon interf,others
CCOc1cccc(Nc2ccc([N+](=O)[O-])cn2)c1,.,.,.,.,.,/,/,
Cc1nc(NC(=O)c2cccc(-c3cc4ccccc4oc3=O)c2)ccc1Br,.,.,.,.,.,/,/,
CC(=O)Nc1cccc(-c2ccnc3c2CC(C(=O)NCCc2ccccc2)O3)c1 (centres undefined),.,.,/,.,.,/,/,
Cc1cc2c(N)cccc2nn1,73,127,60,93,75,.,.,
Cc1ccccc1-c1cccc([C@@H]2C[C@H]3[C@H](CON3C)CN2C(=O)CCc2ccccc2)c1,.,77.5,.,.,.,.,.,
Cc1cc(C)n2c(Br)c(CSc3nc4ccccc4o3)nc2n1,.,58.5,.,.,.,.,.,
O=C(Nc1ccn([C@H]2CC[C@@H](CO)O2)c(=O)n1)c1ccccc1,.,.,.,.,.,/,/,
COc1cccc(/C(O)=C2/C(=O)C(=O)N(Cc3cccnc3)C2c2ccco2)c1 (centres undefined),.,.,.,.,.,/,/,
O=C(/C=C/c1ccccc1)Nc1scc(-c2ccccc2)c1C(=O)O,.,.,.,.,.,/,/,
C=CCn1c(Cc2ccccc2)n[nH]c1=S,.,.,.,.,.,/,/,
C[C@H](CO)N1C[C@H](C)[C@@H](CN(C)C(=O)Nc2ccc(C(F)(F)F)cc2)Oc2ccc(NC(=O)Nc3ccccc3)cc2C1=O,.,.,.,.,.,/,/,
O=C(c1cc2c(s1)CCCC2)N1CCN(Cc2ccc3c(c2)OCO3)CC1,.,.,.,.,.,/,/,
Cc1ccc(N2NC(=O)/C(=C/c3ccc(-c4ccc(Cl)c(C(=O)O)c4)o3)C2=O)cc1,.,.,.,.,.,/,/,
COc1ccc(/C=C(\C#N)c2nc3ccc(C)cc3[nH]2)cc1Oc1ccc(C(F)(F)F)cc1[N+](=O)[O-],.,51.7,.,.,.,.,.,
CC1(C(=O)NS(=O)(=O)c2ccccc2Cl)CCN1C(=O)Cc1cccc2ccccc12 (centres undefined),.,.,/,.,.,/,/,
N#Cc1c(NC(=O)/C=C/c2ccco2)sc2c1CCCC2,.,.,.,.,.,/,/,
Cc1ccc(S(=O)(=O)N2CCN(C(=O)c3cc4c(s3)CCCC4)CC2)cc1,.,.,.,.,.,/,/,
O=C(N/N=C/c1ccccc1O)c1ccc2c(c1)OCO2,.,.,.,.,.,/,/,
CCC(=O)N1N=C(c2c(-c3ccccc3)c3cc(Cl)ccc3[nH]c2=O)CC1c1ccco1 (centres undefined),.,52,.,.,.,.,.,
COC(=O)NC1CCC(CC2CCC(NC(=O)OC)CC2)CC1 (centres undefined),.,.,.,.,.,/,/,
COC1=C(N)C(=O)c2nc(C)ccc2C1=O,.,77.6,.,.,.,53.4,.,Beacon interf DR=.
COc1ccc2[nH]c(C(=O)NCc3ccccc3)c(C)c2c1,.,70,.,.,.,.,.,
